Source: PubChem BioAssay
TNAP inh no acc: human TNAP enzyme inhibitors, primary screen, biochemical, luminescent, no phosphate acceptor, uHTS; Alkaline phosphatase, tissue-nonspecific isozyme (Homo sapiens), P05186; purified TNAP, CDP-star luminescence, 30 min; inhibition, % at 20 µM; 200,000 tested, 0.26% active; AID 1012, 2008;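 active = tissue-nonspecific alkaline phosphatase inhibition above about 50% at 20 µM in the single-dose screen, limit read from the data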;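 also: 0% = DMSO negative control and 100% = EDTA positive control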
ABCB6 inh 2: ABCB6 transporter inhibitors, primary screen, K562-ABCB6 cells, flow cytometry, MLPCN library. ATP-binding cassette sub-family B member 6 (Homo sapiens), Q9NP58. K562-ABCB6 porphyrin accumulation, 1 h; stronger effect = lower value. fluorescence ratio to DMSO, % at 10 µM. 360,000 tested, 0.19% active. AID 602162, 2011;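 active = fluorescence ratio to DMSO below 75%, the collection mean minus 3 SD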;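 also: signal is porphyrin accumulated inside mitochondria; 100% equals median channel fluorescence of DMSO control wells; lower ratio means ABCB6 inhibition with less porphyrin fluorescence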
TNAP inh hiacc: human TNAP enzyme inhibitors, primary screen, biochemical, luminescent, high phosphate acceptor level, uHTS; 200,000 tested, 0.03% active; purified TNAP, CDP-star luminescence, 1 M DEA; inhibition, % at 20 µM; Alkaline phosphatase, tissue-nonspecific isozyme (Homo sapiens), P05186;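 active = over 50% inhibition of tissue-nonspecific alkaline phosphatase at 20 µM in the single-dose screen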;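 also: plate controls were DMSO wells for no effect and EDTA-quenched wells as full inhibition for full effect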
CHT PAM: CHT positive allosteric modulators, primary screen, cell-based, membrane potential dye, choline EC20; High affinity choline transporter 1 (Homo sapiens), Q9GZV3; CHT-expressing cells; stronger effect = higher value; LV-AA mutant CHT in HEK293 cells; B-score at 10 µM; 310,000 tested, 0.49% active; AID 488977, 2010;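 active = initial fluorescence not abnormally high and integrated response B-score, plate-corrected, over 3 SD above library mean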
Target sequence (Q9GZV3 whole entry, looked up): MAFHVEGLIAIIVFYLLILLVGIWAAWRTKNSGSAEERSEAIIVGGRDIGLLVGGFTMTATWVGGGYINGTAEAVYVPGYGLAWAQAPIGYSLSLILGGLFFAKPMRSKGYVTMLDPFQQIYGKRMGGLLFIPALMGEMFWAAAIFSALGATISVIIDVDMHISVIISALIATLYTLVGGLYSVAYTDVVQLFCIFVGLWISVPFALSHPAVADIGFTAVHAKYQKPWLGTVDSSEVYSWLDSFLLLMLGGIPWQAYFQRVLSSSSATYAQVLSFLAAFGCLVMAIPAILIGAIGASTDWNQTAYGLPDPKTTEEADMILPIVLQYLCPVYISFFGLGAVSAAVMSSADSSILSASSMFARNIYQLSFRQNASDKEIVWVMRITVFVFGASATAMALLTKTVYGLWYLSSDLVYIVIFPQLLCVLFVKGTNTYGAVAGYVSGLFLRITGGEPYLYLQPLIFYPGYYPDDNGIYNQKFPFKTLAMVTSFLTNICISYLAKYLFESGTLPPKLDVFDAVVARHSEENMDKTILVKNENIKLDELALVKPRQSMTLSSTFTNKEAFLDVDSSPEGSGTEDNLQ
TNAP act hi DEA: TNAP activators at high phosphate acceptor level, primary screen, biochemical, luminescence, uHTS. Alkaline phosphatase, tissue-nonspecific isozyme (Homo sapiens), P05186. purified TNAP, CDP-star luminescence, 1 M DEA, 30 min; stronger effect = higher value; 0 = EDTA background, 1 = DMSO-only activity. activation factor at 20 µM. 200,000 tested, under 10 active;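 active = activation factor at least 2 at 20 µM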
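system = human TNAP | amount = enzyme diluted 1/800 final | reagent = 100 µM CDP-star substrate | signal = luminescent substrate turnover signal | dosing = one dose, 20 µM | benchmarks = EDTA negative control, DMSO positive control | measure = activation factor | timing = 30 min reaction, room temperature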
CHT inh: inhibitors of human choline transporter CHT; High affinity choline transporter 1 (Homo sapiens), Q9GZV3; CHT-expressing cells, membrane potential dye, choline response; stronger effect = lower value; B-score at 10 µM; 310,000 tested, 0.86% active; AID 488975, 2010;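 active = B-score over 3 SD under the library average, and starting fluorescence ratio not unusually high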;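 also: choline stimulus applied at its EC90 after an EC20 pre-addition; B-score computed on integrated fluorescence ratio after choline addition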
CHT act confirm: CHT activators, confirmation, cell-based, membrane potential dye, duplicate; 2,500 tested, 91% active; activation, % at 10 µM; shares compounds with CHT PAM; CHT-expressing cells, membrane potential dye fluorescence (FDSS); % of choline EC20–EC90 response window; HEK293 expressing CHT LV-AA mutant; choline added at its EC20;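 active = primary screen active, with duplicate mean activation above negative control mean plus 3 SD, cut at about 11% in these data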
HEK293 MP dye: membrane potential response in parental HEK293 cells, counter-screen for CHT activator project, cell-based, membrane potential dye; shares compounds with CHT PAM; membrane potential dye fluorescence (FDSS); measured after EC20 choline addition; ratio readout change at 10 µM, hits read low; 2,500 tested, 62% active;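 active = duplicate-averaged ratio beyond 3 SD from buffer wells, up or down, though filed actives are nearly all decreases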
An asterisk follows results filed as active; i = inactive; x = no result shown. This is a sample that favours compounds with a hit; in the whole collection about 1.4% have one here.

SMILES	TNAP inh no acc	ABCB6 inh 2	TNAP inh hiacc	CHT PAM	TNAP act hi DEA	CHT inh	CHT act confirm	HEK293 MP dye
O=C(NCc1ccccc1)C12CN(Cc3ccccc3)CC1C(c1cccc([N+](=O)[O-])c1)=NO2 (configuration not stated)	-6.1	100.0	-4.8	i	1	i	x	x
CCN1CCN(c2nc3c(C)cccn3c(=O)c2/C=C(\C#N)C(=O)NC)CC1	x	104.0	x	9.07*	x	i	46.9*	-44.9*
CCC(=O)Nc1cccc(-c2cn3ccccc3n2)c1	-2.9	97.0	-4.7	i	1	i	45.0*	-41.5*
CCCCN(CC)CCCNC(=S)Nc1ccc2nc(N3CCN(C)CC3)cc(C)c2c1	-0.4	97.0	-4.0	i	1	i	x	x
O=C(Nc1cccc(Cl)c1)Nc1cc(S(=O)(=O)N2CCCCC2)ccc1Cl	-33.3	82.0	-1.3	i	1	i	x	x
CCOc1ccc2[nH]c(C)c(CN(C)C)c(=O)c2c1	-5.2	103.0	-5.5	i	1.1	i	52.6*	-25*
O=C(C1CCN(CC2CC=CCC2)CC1)N(CCc1ccccc1)Cc1ccccc1 (configuration not stated)	-17.3	104.0	-10.1	i	1.1	i	3.9	i
O=C(COC(=O)c1cc([N+](=O)[O-])ccc1N1CCOCC1)NCc1ccc(F)cc1	x	101.0	x	i	x	i	55.6*	i
CCN(CC)CCNC(=O)C(=O)Nc1cc2c3c(c1)CCC(=O)N3CCC2	x	90.0	x	i	x	i	x	x
COc1ccc(C(CCNCc2ccc(OC)c(OC)c2)c2ccc(F)cc2)cc1 (configuration not stated)	x	92.0	x	7.38*	x	i	28.0*	i
CCCCCCCCCCOC(=O)Cn1c(COc2ccccc2OC)[n+](C)c2ccccc21	x	87.0	x	19.3*	x	i	91.0*	-37.4*
CCC(C)(C)C1CCc2nc3ccccc3c(C(=O)OC(C)C(=O)Nc3c(C)n(C)n(-c4ccccc4)c3=O)c2C1 (configuration not stated)	-20.6	88.0	-6.4	10.7*	1.1	i	32.0*	i
Cc1ccccc1OCC(=O)O/N=C(\N)c1ccncc1	x	97.0	x	i	x	i	x	x
COC(=O)c1ccc2c(=O)n(CCCN3CCOCC3)c(=S)[nH]c2c1	-11.1	100.0	-3.0	i	1	i	23.7*	-39.8*
COc1cc(C(=O)N2CCCC(c3cc(C(=O)NCc4ccc(F)cc4)no3)C2)cc(OC)c1C (configuration not stated)	x	107.0	x	x	x	x	x	x
COC(=O)/C(C#N)=C/c1ccc(-c2ccc(S(N)(=O)=O)cc2)o1	x	96.0	x	i	x	i	x	x
O=C(c1ccc(Cn2cc([N+](=O)[O-])cn2)o1)N1N=C(C(F)F)CC1(O)C(F)F (configuration not stated)	4.5	99.0	7.5	i	0.9	i	x	x
CC1(C(=O)NS(=O)(=O)c2cccc(OC(F)F)c2)CCN1C(=O)c1cccc(F)c1 (configuration not stated)	x	99.0	x	x	x	x	x	x
CN(C)C(/C=C/Nc1ccc(Br)cc1)=C(C#N)C#N	-12.6	97.0	-9.3	7.31*	1.1	i	20.0*	-50.1*
CCN(CC)CCNC(=S)Nc1ccc2nc(N3CCN(C)CC3)cc(C)c2c1	x	91.0	x	i	x	i	45.1*	-24.1*
CCOC(=O)N1CCC(N2Cc3cccc(C(=O)NCC4CCN(CC(C)C)C4)c3C2=O)CC1 (configuration not stated)	-22.2	102.0	-4.8	6.28*	1	i	52.5*	-33.7*
Cn1c(=O)c2c(nc(CN3CCN(c4cccc(Cl)c4)CC3)n2CCc2ccccc2)n(C)c1=O	x	100.0	x	9.31*	x	i	24.4*	i
